# Test results: ChEMBL document CHEMBL4251734, “Study on Liposomal Encapsulation of New Bodipy Sensitizers for Photodynamic Therapy” (ACS Med Chem Lett, 2018)
# The source made the active and inactive calls. No cut-off for these calls is given here.
# Key:
# SK-OV-3 [1] = test: Photocytotoxicity in human SKOV3 cells assessed as cell death incubated for 6 hrs followed by PDT-1200 light irradiation at 20 J/cm2 measured after 16 hrs using liposome-encapsulated compound by MTT assay; type: functional, cell-based; conditions: SK-OV-3, light or radiation study
# In short: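 Photosensitizer was loaded into egg phosphatidylcholine/DOPE liposomes (mole ratio EPC:DOPE:PS 70:25:5). Loaded PS was quantified by absorbance in DMSO against standard curves. SK-OV-3 cells were treated and irradiated at 20 J cm^-2, with a dark plate as the control. Viability was read by MTT. IC50 was taken as the PS concentration killing 50% of cells. Triplicate.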
# SK-OV-3 [2] = test: Photocytotoxicity in human SKOV3 cells assessed as cell death at 0.1 to 1 uM incubated for 6 hrs followed by PDT-1200 light irradiation at 20 J/cm2 measured after 16 hrs by MTT assay; type: functional, cell-based
# In short: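 Free photosensitizer, not encapsulated in liposomes, was added to SK-OV-3 cells. The cells were then exposed to light at 20 J cm^-2, a dose chosen from a preliminary light-dose series. A dark plate served as the control. Viability was read by MTT, and IC50 was taken as the PS concentration killing 50% of cells. Each light treatment was done in triplicate.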
# [3] = Dark toxicity in human SKOV3 cells assessed as cell death at 0.1 to 1 uM incubated for 6 hrs using liposome-encapsulated compound by MTT assay; type: cell-based; conditions: sk-ov-3, 6 h
# In short: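 Liposomes of egg phosphatidylcholine, DOPE and photosensitizer at mole ratio 70:25:5. The PS content of the liposomes was estimated from absorbance after dissolving them in DMSO, read against standard curves of each pure PS in DMSO. Treated SK-OV-3 plates were kept shielded from all light, including stray light, as the dark control. Viability was read by MTT. Triplicate.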
SMILES,IC50 (SK-OV-3 [1]) [nM],Activity (SK-OV-3 [2]),Activity [3]
C=Cc1c(C)c2cc3nc(c(CC(=O)O)c4[nH]c(cc5nc(cc1[nH]2)C(C)=C5CC)c(C)c4C(=O)O)[C@@H](CCC(=O)O)[C@@H]3C [CHLORIN E6],390,–,–
COc1ccc(/C=C/C2=[N+]3C(=C(c4ccccc4)c4c(C)c(I)c(/C=C/c5ccc(OC)c(OC)c5)n4[B-]3(F)F)C(C)=C2I)cc1OC,880,inactive,Non-Toxic
CC1=C(I)C(/C=C/c2ccccc2OCc2ccccn2)=[N+]2C1=C(c1ccc([N+](=O)[O-])cc1)c1c(C)c(I)c(/C=C/c3ccccc3OCc3ccccn3)n1[B-]2(F)F,650,inactive,Non-Toxic
COc1cc(/C=C/C2=[N+]3C(=C(c4ccc([N+](=O)[O-])cc4)c4c(C)c(I)c(/C=C/c5cc(OC)c(OC)cc5[N+](=O)[O-])n4[B-]3(F)F)C(C)=C2I)c([N+](=O)[O-])cc1OC,860,inactive,Non-Toxic
COc1ccc(/C=C/C2=[N+]3C(=C(c4ccc([N+](=O)[O-])cc4)c4c(C)c(I)c(/C=C/c5ccc(OC)c(OC)c5)n4[B-]3(F)F)C(C)=C2I)cc1OC,350,inactive,Non-Toxic
